Experimental findings from ChEMBL document CHEMBL4145696 (J Med Chem, 2018) are described below.

Data set [1] deals with M14. In words: Cytotoxicity in human M14 cells assessed as reduction in cell viability incubated for 72 hrs by MTS assay. Format: functional, cell-based. The note with it: M14, 72 h.
Data set [2] deals with RPMI-7951. In words: Cytotoxicity in human RPMI7951 cells assessed as reduction in cell viability incubated for 72 hrs by MTS assay. The data set is classed as functional, cell-based. The note with it: RPMI-7951, 72 h. Background: Tetrazolium assays rely on reduction of a dye to a coloured formazan, in cell work by metabolically active cells.
Data set [3] concerns A-375. In words: Cytotoxicity in human A375 cells assessed as reduction in cell viability incubated for 72 hrs by MTS assay. Format: functional, cell-based. Conditions: A-375, 72 h.
In data set [4] the test system is A-375. In words: Antitumor activity against human A375 cells xenografted in mouse assessed as reduction in tumor weight at 30 mg/kg, ip dosed every other day for 2 weeks. Format: functional, organism-based. A digest of the protocol: (§1)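 Nude mice (6–8 weeks) implanted s.c. in dorsal flank with 2.5×10^6 log-phase A375 cells in serum-free, phenol red-free medium mixed with Matrigel. At ~100 mm³ tumours, randomized (n = 8); i.p. 100 μL every other day for 2 weeks in PEG300:PBS 1:1, vehicle control.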
A general note: In xenograft studies the graft and the host belong to different species.

Data set [5] is filed under the species Bos taurus. Nature of the data set: Inhibition of bovine brain tubulin polymerization at 10 uM measured every 1 min for 20 mins by spectrophotometry.
Data set [6] in a line: Half life in human liver microsomes in presence of NADPH regeneration system.
For data set [7], the system named is DU-145. In words: Cytotoxicity in human DU145 cells assessed as reduction in cell viability incubated for 72 hrs by MTS assay. Format: functional, cell-based. Conditions: DU-145, 72 h. The method in brief: (§2)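 Prostate lines (parental PC-3 and DU-145, with paclitaxel- or docetaxel-resistant TxR sublines) grown in RPMI 1640 with 10% FBS and antibiotic/antimycotic at 37 °C, 5% CO2. Seeded at 1,800–3,500 cells/well overnight, then dosed at 10 concentrations, 0.03 nM–1 μM, plus DMSO vehicle, for 72 h, quadruplicate. MTS read at 490 nm; IC50 by nonlinear regression.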

Data set [8] deals with PC-3. In words: Cytotoxicity in human PC3 cells assessed as reduction in cell viability incubated for 72 hrs by MTS assay. Format: functional, cell-based. The note with it: PC-3, 72 h.
Data set [9] is described as follows: Cytotoxicity in human PC3-TxR cells assessed as reduction in cell viability incubated for 72 hrs by MTS assay. The data set is classed as functional, cell-based.
Data set [10] relates to Mus musculus. In words: Toxicity in human A375 cells xenografted mouse assessed as effect on body weight at 15 mg/kg, ip dosed every other day for 2 weeks relative to untreated control. Conditions: in vivo, 336 h. The data set is classed as organism-based.
Data set [11] concerns A-375. Nature of the data set: Antitumor activity against human A375 cells xenografted in mouse assessed as reduction in tumor volume at 15 mg/kg, ip dosed every other day for 2 weeks. The data set is classed as functional, organism-based. The method in brief: as §1
Data set [12] is described as follows: Half life in mouse liver microsomes in presence of NADPH regeneration system.
Data set [13] in a line: Intrinsic clearance in mouse liver microsomes in presence of NADPH regeneration system.
The nature of data set [14]: Resistance index, ratio of IC50 for cytotoxicity in human DU145-TxR cells to IC50 for cytotoxicity in human DU145 cells. Format: functional. A digest of the protocol:
(§3)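 Prostate lines cultured in RPMI 1640 with 10% FBS at 37 °C and 5% CO2: parental PC-3 with paclitaxel-resistant PC-3/TxR, and parental DU-145 with docetaxel-resistant DU-145/TxR. Cells seeded at 1,800–3,500/well and left overnight, then exposed 72 h to 10 concentrations (0.03 nM–1 μM) or DMSO vehicle, in quadruplicate. MTS read at 490 nm; IC50s by nonlinear regression; index = resistant IC50/parental IC50.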

The test system of data set [15] is A-375. Nature of the data set: Antitumor activity against human A375 cells xenografted in mouse assessed as reduction in tumor volume at 30 mg/kg, ip dosed every other day for 2 weeks. Format: functional, organism-based. A digest of the protocol: as §1
Data set [16] is described as follows: Intrinsic clearance in human liver microsomes in presence of NADPH regeneration system. In general terms: Liver microsomes are vesicles of endoplasmic reticulum, rich in cytochrome P450 enzymes.
Data set [17] has as its system A-375. In words: Antitumor activity against human A375 cells xenografted in mouse assessed as inhibition of tumor growth at 15 mg/kg, ip dosed every other day for 2 weeks relative to untreated control. The note with it: A-375, ip, 336 h, read-out: TGI. Format: functional. A digest of the protocol:
as §1

Data set [18] can be described thus: Resistance index, ratio of IC50 for cytotoxicity in human PC3-TxR cells to IC50 for cytotoxicity in human PC3 cells. The data set is classed as functional. A digest of the protocol:
as §3

The nature of data set [19]: Intrinsic clearance in rat liver microsomes in presence of NADPH regeneration system.
Data set [20] concerns A-375. In words: Antitumor activity against human A375 cells xenografted in mouse assessed as inhibition of tumor growth at 30 mg/kg, ip dosed every other day for 2 weeks relative to untreated control. Format: functional. Conditions: A-375, ip, 336 h, read-out: TGI. The method in brief:
as §1

In data set [21] the test system is Mus musculus. In words: Toxicity in human A375 cells xenografted mouse assessed as effect on body weight at 30 mg/kg, ip dosed every other day for 2 weeks relative to untreated control. The data set is classed as organism-based. Conditions: in vivo, 336 h.
Data set [22] can be described thus: Cytotoxicity in human DU145-TxR cells assessed as reduction in cell viability incubated for 72 hrs by MTS assay. Format: functional, cell-based. The method in brief: as §2
Data set [23] can be described thus: Half life in rat liver microsomes in presence of NADPH regeneration system.
For data set [24], the species on record is Homo sapiens. In words: Cytotoxicity in human DU145-TxR cells assessed as reduction in cell viability up to 1 uM incubated for 72 hrs by MTS assay. The data set is classed as functional, cell-based. A digest of the protocol: as §2
Data set [25] relates to A-375. Nature of the data set: Antitumor activity against human A375 cells xenografted in mouse assessed as reduction in tumor weight at 15 mg/kg, ip dosed every other day for 2 weeks. Format: functional. On the set-up: scale not given: the % may be the effect or the level left. A digest of the protocol:
as §1

The structures appear in SMILES notation. Active and inactive are the calls of the source. No cut-off for these calls is given here.

As to `COc1cc(C(=O)c2c[nH]c(-c3cccc4[nH]ccc34)n2)cc2c1OC=CO2`, the IC50 in data set [1] came to 13.8 nM; in data set [2], 34.8 nM; in data set [3], 17.1 nM.

As to `COc1cc(C(=O)c2c[nH]c(-c3c[nH]c4ccccc34)n2)cc2c1OC=CO2`, the outcome in data set [4], in [11] and in data set [15] was Active. In data set [5], the inhibition entry is “Active”. Also, the t1/2 in [6] worked out at 2.69 h; in [12], 1.42 h; in [23], 3.57 h. The IC50 in data set [7] was determined as 42.2 nM; in [8] it was 15.2 nM; in data set [9], 7.6 nM; in data set [1] it was 1.2 nM; in data set [2], 3.3 nM; in data set [3] it was 1.1 nM. Also, the IC50 in [22] worked out at 81.5 nM. In addition, the Activity result in data set [10] and in [21] was “Non-Toxic” throughout. Besides, the CLint scaled in data set [13] (liver microsomes) was 40.3 mL/min/kg; in data set [16] (liver microsomes), 7.7 mL/min/kg; in data set [19] (liver microsomes), 13.1 mL/min/kg. Besides, the “Ratio IC50” value in [14] is 1.9; in data set [18], 0.5. In data set [17], the inhibition in vivo at 15 mg/kg was 54.8%. Besides, the inhibition in vivo at 30 mg/kg in data set [20] was determined as 73.9%.

As to `O=C(c1ccc2c(c1)OCCO2)c1c[nH]c(-c2c[nH]c3ccccc23)n1`, the t1/2 in data set [6] stood at 3.5 h; in data set [12], 0.37 h; in [23], 0.85 h. In addition, the half-inhibitory concentration (IC50) in data set [1] stood at 119 nM; in [2], 214 nM; in data set [3] it was 159 nM. The intrinsic metabolic clearance (CLint scaled) in [13] (liver microsomes) came out at 154 mL/min/kg; in [16] (liver microsomes), 5.95 mL/min/kg; in [19] (liver microsomes), 54.9 mL/min/kg.

As for `COc1cc(C(=O)c2c[nH]c(-c3c[nH]c4ccccc34)n2)cc2c1OCCCO2`, the IC50 came to 38.2 nM in data set [1], 47.7 nM in [2] and 32.2 nM in data set [3].

For the compound `COc1cc(C(=O)c2c[nH]c(-c3c[nH]c4ccccc34)n2)cc2c1OCCO2`, the t1/2 stood at 2.13 h in [6], 2.03 h in [12] and 0.9 h in data set [23]. The IC50 came out at 11.3 nM in data set [1], 29.2 nM in data set [2] and 21 nM in data set [3]. Moreover, the figures for the intrinsic clearance (CLint scaled) in data set [13] (liver microsomes), in data set [16] (liver microsomes) and in [19] (liver microsomes) were 28.2 mL/min/kg, 9.76 mL/min/kg and 51.9 mL/min/kg, respectively.

As to `COc1cc(C(=O)c2c[nH]c(-c3c[nH]c4ccccc34)n2)cc2c1OCO2`, the t1/2 in data set [6] worked out at 1.28 h; in data set [12], 0.82 h; in [23], 0.18 h. The figures for the half-inhibitory concentration (IC50) in [1] and in [3] were 5.6 nM and 3.5 nM, respectively. Moreover, the intrinsic clearance (CLint scaled) in data set [13] (microsomes) came out at 69.6 mL/min/kg; in data set [16] (microsomes), 16.3 mL/min/kg; in [19] (microsomes), 253 mL/min/kg.

`O=C(c1ccc2c(c1)OCO2)c1c[nH]c(-c2c[nH]c3ccccc23)n1`: the t1/2 in [6] came to 3.77 h; in [12] it was 2.28 h; in [23], 2.55 h. Moreover, the IC50 in [1] worked out at 155 nM; in [2] it was 236 nM; in data set [3], 191 nM. Also, the intrinsic clearance (CLint scaled) in data set [13] (liver microsomes) stood at 25.1 mL/min/kg; in data set [16] (liver microsomes), 5.5 mL/min/kg; in data set [19] (liver microsomes), 18.3 mL/min/kg.

Regarding `COc1cc(C(=O)c2c[nH]c(-c3c[nH]c4cccc(C)c34)n2)cc2c1OC=CO2`, the IC50 in [1] came to 6.1 nM; in [2], 8.8 nM.

For the compound `CC(=O)O[C@H]1C(=O)[C@@]2(C)[C@H]([C@H](OC(=O)c3ccccc3)[C@]3(O)C[C@H](OC(=O)[C@H](O)[C@@H](NC(=O)c4ccccc4)c4ccccc4)C(C)=C1C3(C)C)[C@]1(OC(C)=O)CO[C@@H]1C[C@@H]2O` [PACLITAXEL], the IC50 in data set [7] was determined as 1.5 nM. The result in data set [24] was inactive. Besides, the Activity in [25] is listed as 62.3%. The result in data set [11] was Active. For the same compound, the inhibition in vivo at 15 mg/kg in [17] is 70.7%.

Usually IC50 stands for the concentration needed to halve the response being measured. The CLint scaled is the capacity of the preparation to metabolise the compound, expressed as a volume cleared per time.
